Results taken from publication PMC2903661 (Bioorganic & medicinal chemistry, 2010).

Legend:
[1] = target: T1, CB2 receptors (Mus musculus, UniProt P47936); assay: Blocking dissection study in LPS-5-day-treated CD1 mice; format: in vivo; settings: for reduction of the specific binding of [11C]1 in whole brain: LPS-5-day mice, AM630 3 mg/kg or GW405833 2 mg/kg s.c., normalized uptake, 60 min, control CD1 mice as measure of non-specific binding
How it was run: (§1)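 Control CD1 mice, or CD1 mice 5 days after a single i.p. LPS dose (5 mg/kg in saline, strain O111:B4), received AM630 3 mg/kg or GW405833 2 mg/kg s.c. in DMSO; controls got DMSO vehicle. Radiotracer (~150 GBq/μmol) was given i.v. 30 min later, and tissues were harvested at 60 min and gamma-counted. Whole-brain uptake was %ID/g per body weight normalized by blood; mean ± SD, n=3.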

[2] = target: T1, CB2 receptors; assay: Blocking dissection study in control CD1 mice; format: in vivo; settings: AM630 3 mg/kg or GW405833 2 mg/kg s.c., 60 min
How it was run: as §1

[3] = target: T1, CB2 receptors; assay: Baseline dissection biodistribution of [11C]1 in control CD1 mice; format: in vivo; settings: i.v., whole body time-activity curve
How it was run: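 Male CD-1 mice (23-28 g) received the radiotracer (specific radioactivity ~150 GBq/μmol, in saline) by lateral tail vein. They were killed by cervical dislocation at various times after injection. Organs and brain were removed and dissected on ice, then weighed and gamma-counted (counting error below 3%) against injectate aliquots as standards. Uptake was expressed as %ID/g tissue.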

[4] = target: T1, CB2 receptors; format: in vivo, mice
How it was run: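 Male CD1 mice got a single i.p. LPS dose (5 mg/kg in saline, strain O111:B4) 3 or 5 days before i.v. radiotracer; untreated CD1 mice served as controls. At 60 min, cerebellum, hippocampus, cortex, brainstem and rest of brain were dissected, weighed and gamma-counted. Uptake was %ID/g tissue (± SD, n=3), and regional ratios were taken as 5-day LPS over control.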

[5] = target: T1, CB2 receptors; format: in vivo; settings: APPswe/PS1dE9 mice

T1 sequence (P47936 whole entry): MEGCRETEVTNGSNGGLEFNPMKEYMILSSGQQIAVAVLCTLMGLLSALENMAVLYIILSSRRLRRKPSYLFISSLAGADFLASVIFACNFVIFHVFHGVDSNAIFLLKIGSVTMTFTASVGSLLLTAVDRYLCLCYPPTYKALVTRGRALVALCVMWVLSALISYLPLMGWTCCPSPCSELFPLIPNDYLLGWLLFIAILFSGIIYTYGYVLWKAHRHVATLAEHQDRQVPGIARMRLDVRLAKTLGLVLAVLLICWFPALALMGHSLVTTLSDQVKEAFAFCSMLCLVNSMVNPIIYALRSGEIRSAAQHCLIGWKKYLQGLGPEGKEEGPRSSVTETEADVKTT

Compound	reduction of the specific binding of [11C]1 in whole brain [1]	difference in normalized whole brain uptake between baseline and blockade [2]	specific CB2 cerebral uptake ([1]; LPS-induced mouse model of neuroinflammation, summary)	uptake of [11C]1 in the brain ([3]; brain)	uptake of [11C]1 in the heart ([3]; heart)	uptake of [11C]1 in the intestine ([3]; intestine)	uptake of [11C]1 in the kidney ([3]; kidney)	uptake of [11C]1 in the liver ([3]; liver)	uptake of [11C]1 in the spleen ([3]; spleen)	increase of brain uptake versus control mice, LPS three days before (Group 2) ([4]; LPS-3-day-treated CD1 mice versus control, all brain regions)	regional uptake ratio of Group 3 to Group 1, cerebellum ([4]; LPS-5-day-treated versus control CD1 mice, %ID/g tissue, cerebellum)	regional uptake ratio of Group 3 to Group 1, cortex ([4]; LPS-5-day-treated versus control CD1 mice, %ID/g tissue, cortex)	regional uptake ratio of Group 3 to Group 1, hippocampus ([4]; LPS-5-day-treated versus control CD1 mice, %ID/g tissue, hippocampus)	regional uptake ratio of Group 3 to Group 1, rest of the brain ([4]; LPS-5-day-treated versus control CD1 mice, %ID/g tissue, rest of the brain)	reduction of radioactivity uptake by blockade in cerebellum and brainstem ([5]; AM630, 60 min)	reduction of radioactivity uptake by blockade in cortex and rest of brain ([5]; AM630, 60 min)	uptake difference between baseline and blockade, brainstem ([5]; AM630 blockade, 60 min, brainstem)	uptake difference between baseline and blockade, cerebellum ([5]; AM630 blockade, 60 min, cerebellum)	uptake difference between baseline and blockade, cortex ([5]; AM630 blockade, 60 min, cortex)	uptake difference between baseline and blockade, rest of brain ([5]; AM630 blockade, 60 min, rest of brain)
COc1ccc2c(c1)c(CCN1CCOCC1)c(C)n2C(=O)c1cccc(Cl)c1Cl [GW405833]	84%	little difference	–	–	–	–	–	–	–	–	–	–	–	–	–	–	–	–	–	–
Cc1sc(=NC(=O)C2C(C)(C)C2(C)C)n(CCO[11CH3])c1C [[^11C]1]	–	–	78-84%	0.3 %ID/g tissue	0.7 %ID/g tissue	1.5 %ID/g tissue	2.2 %ID/g tissue	4.9 %ID/g tissue	1.3 %ID/g tissue	insignificant increase	1.8	1.7	1.9	1.5	–	–	–	–	–	–
COc1ccc(C(=O)c2c(C)n(CCN3CCOCC3)c3cc(I)ccc23)cc1 [AM630]	78%	little difference	–	–	–	–	–	–	–	–	–	–	–	–	insignificant reduction	significant reduction	29%	29%	36%	33%
